In series [1] the test system is CHO. In words: Selectivity ratio of EC50 for human mu opioid receptor-1 expressed in CHO cells to EC50 for human delta opioid receptor-1 expressed in CHO cells. It is filed as cell-based. An outline of the steps: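 The δ/μ potency ratio is built from PAM-mode β-arrestin EC50 values in PathHunter CHO-OPRD1 and CHO-OPRM1 cells. […] Incubation was 90 min at room temperature with luminescence read-out.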

Series [2] concerns the target T1, Delta-type opioid receptor (Homo sapiens, UniProt P41143). In words: Agonist activity at human delta opioid receptor-1 expressed in CHO cells after 90 mins by beta-arrestin recruitment assay. It is filed as cell-based. Put shortly: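 PathHunter CHO cells (OPRD1 or OPRM1) plated overnight at 37 °C in F-12 with 10% FBS and 25 mM HEPES. […] Incubated 90 min at room temperature, then luminescence read 1 h after detection reagent.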
(In general: Recruitment of arrestin is a read-out of receptor activation apart from second messengers.)

For another series, the target named is Mu-type opioid receptor (Homo sapiens, UniProt P35372). Kind of series: Positive allosteric modulation of human mu opioid receptor-1 expressed in CHO cells assessed as potentiation of endomorphin 1-induced response after 90 mins by beta-arrestin recruitment assay. It is filed as cell-based.
Sequence of Mu-type opioid receptor (P35372 whole entry): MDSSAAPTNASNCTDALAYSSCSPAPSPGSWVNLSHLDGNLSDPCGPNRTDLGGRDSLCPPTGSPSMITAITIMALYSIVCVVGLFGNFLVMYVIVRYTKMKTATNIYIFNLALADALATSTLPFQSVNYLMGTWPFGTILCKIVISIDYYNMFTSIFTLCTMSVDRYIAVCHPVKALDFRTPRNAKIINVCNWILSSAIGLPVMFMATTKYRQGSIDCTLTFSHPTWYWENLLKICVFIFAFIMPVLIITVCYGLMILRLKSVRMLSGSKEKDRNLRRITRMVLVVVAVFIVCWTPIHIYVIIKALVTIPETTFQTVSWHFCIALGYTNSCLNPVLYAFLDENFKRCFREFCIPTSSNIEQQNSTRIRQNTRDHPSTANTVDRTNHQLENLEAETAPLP
The target in series [3] is T1, Delta-type opioid receptor. In words: Positive allosteric modulation of human delta opioid receptor-1 expressed in CHO cells assessed as potentiation of leu-enkephalin-induced response after 90 mins by beta-arrestin recruitment assay. It is filed as cell-based.
Series [4] concerns CHO. Kind of series: Effect on delta receptor deficient CHO cells assessed as inhibition of cAMP accumulation. It is filed as functional, cell-based. The note with it: Cricetulus griseus. An outline of the steps: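 Parental CHO cells lacking δ receptor, test compound added alone. Cells in HBSS + 25 mM HEPES + 0.05% BSA, 2000 cells/well, with forskolin at 2 μM final. Incubated 45 min at rt. cAMP measured by TR-FRET (665/615 nm ratio) against a cAMP standard curve run alongside.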
In general terms: cAMP levels reflect the balance of adenylyl cyclase and phosphodiesterase activity.

Series [5] in a line: Solubility of the compound in HBSS/HEPES/FBS assessed as particulate matter formation at >3 uM by nephelometric analysis. Format: physicochemical. Particulars: buffer.
Series [6] deals with CHO. Kind of series: Induction of ERK1 phosphorylation in delta receptor deficient CHO cells. Format: cell-based. Particulars: Cricetulus griseus. Put shortly:
(§1)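 Parental CHO cells lacking δ receptor, test compound added alone. Cells serum-starved overnight in DMEM, then stimulated at 37 °C. Phospho-ERK1/2 measured in lysates by AlphaScreen SureFire. Basal in serum-free medium was set as 0% and 10% serum response as 100%.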

The nature of series [7]: Solubility of the compound in phosphate buffered saline assessed as particulate matter formation at >1 uM by nephelometric analysis. Format: physicochemical. Particulars: buffer.
For series [8], the system named is CHO. Kind of series: Induction of ERK2 phosphorylation in delta receptor deficient CHO cells. It is filed as cell-based. Particulars: Cricetulus griseus. Put shortly: as §1
For series [9], the target named is T1, Delta-type opioid receptor. Particulars: CHO.
The target of series [10] is T1, Delta-type opioid receptor. The note with it: CHO. This is another data set of the same source.
The target in series [11] is T1, Delta-type opioid receptor. Particulars: CHO. The source holds these as a separate data set.
For series [12], the target named is T1, Delta-type opioid receptor. The note with it: CHO. The source holds these as a separate data set.
For series [13], the target named is T1, Delta-type opioid receptor. The note with it: CHO. This is another data set of the same source.
The target of series [14] is T1, Delta-type opioid receptor. The note with it: CHO. The source holds these as a separate data set.
For series [15], the target named is T1, Delta-type opioid receptor. The note with it: CHO. This is another data set of the same source.
Series [16] deals with T1, Delta-type opioid receptor. Particulars: CHO. The source holds these as a separate data set.
In series [17] the target is T1, Delta-type opioid receptor. In words: Partial agonist activity at human delta opioid receptor expressed in CHO cells after 1 hr by [35S]GTPgammaS binding assay relative to SNC80. Format: functional, cell-based. A general note: GTPγS is a poorly hydrolysed GTP analogue; its binding reports G protein activation.

Molecules are shown by their SMILES. The source made the active and inactive calls. The rule behind the calls is not given here.

T1 sequence (P41143 whole entry): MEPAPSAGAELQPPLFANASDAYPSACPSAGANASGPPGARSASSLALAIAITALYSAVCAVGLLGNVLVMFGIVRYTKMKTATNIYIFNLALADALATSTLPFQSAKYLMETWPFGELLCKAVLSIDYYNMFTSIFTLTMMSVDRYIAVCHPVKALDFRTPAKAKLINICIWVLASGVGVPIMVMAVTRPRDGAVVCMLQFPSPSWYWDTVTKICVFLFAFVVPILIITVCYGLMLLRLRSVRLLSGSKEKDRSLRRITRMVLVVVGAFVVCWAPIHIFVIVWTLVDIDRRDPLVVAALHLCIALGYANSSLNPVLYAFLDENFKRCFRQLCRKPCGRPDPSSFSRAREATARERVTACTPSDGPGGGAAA

With `CC1(C)CC(=O)C2=C(C1)OC1=C(C(=O)CC(C)(C)C1)C2c1ccc(OCc2ccccc2OC(F)(F)F)cc1`, the Ratio EC50 in the series on CHO [1] was found to be 7. Moreover, the outcome in [2] was inactive. Moreover, at Mu-type opioid receptor, the EC50 (commonly the midpoint of the concentration-response curve) was 2000 nM and the Emax (in general, the maximal effect, on the per cent scale that the assay sets) was 111%. For the same compound, the EC50 in series [3] is 300 nM.

In the case of `Cc1ccc(COc2ccc(C3C4=C(CC(C)(C)CC4=O)OC4=C3C(=O)CC(C)(C)C4)cc2)cc1`, in the series on CHO [1], the Ratio EC50 is 13. Also, in series [2], the result was inactive. On Mu-type opioid receptor, the EC50 was 4000 nM and the Emax amounted to 65%. Further, the EC50 in series [3] is 300 nM.

`CC1(C)CC(=O)C2=C(C1)OC1=C(C(=O)CC(C)(C)C1)C2c1ccc(OCc2ccccc2C(F)(F)F)cc1`: the outcome in [2] was inactive. Further, on Mu-type opioid receptor, the EC50 was greater than 10000 nM and the maximal response (Emax) is greater than 20%. For the same compound, the EC50 in series [3] is greater than 10000 nM.

With `CC1(C)CC(=O)C2=C(C1)OC1=C(C(=O)CC(C)(C)C1)C2c1ccc(OCc2ccccc2F)cc1`, the EC50 in [3] amounted to 100 nM.

Turning to `CC1(C)CC(=O)C2=C(C1)OC1=C(C(=O)CC(C)(C)C1)C2c1ccc(OCc2ccccc2Cl)cc1`, in series [2], the outcome was inactive. Moreover, the EC50 is greater than 10000 nM on Mu-type opioid receptor and 300 nM in series [3]. On Mu-type opioid receptor, the Emax is greater than 100%.

On to `CC1(C)CC(=O)C2=C(C1)OC1=C(C(=O)CC(C)(C)C1)C2c1ccc(OCc2ccccc2CO)cc1`, for which the Ratio EC50 in the series on CHO [1] worked out at 10. The result in series [2] was inactive. For the same compound, on Mu-type opioid receptor, the EC50 was determined as 10000 nM and the Emax came to 112%. The EC50 in [3] was 1000 nM.

`CC1(C)CC(=O)C2=C(C1)OC1=C(C(=O)CC(C)(C)C1)C2c1ccc(OCc2cccc(F)c2)cc1`: the Ratio EC50 in the series with CHO [1] worked out at 7. Also, the result in [2] was inactive. Also, at Mu-type opioid receptor, the 50% effective concentration (EC50) worked out at 7000 nM and the Emax turned out to be 182%. In series [3], the EC50 was determined as 1000 nM.

With `CC1(C)CC(=O)C2=C(C1)OC1=C(C(=O)CC(C)(C)C1)C2c1ccc(OCc2ccccc2OC(F)F)cc1`, in the series on CHO [1], the Ratio EC50 was found to be 15. Besides, in [2], the result was inactive. On Mu-type opioid receptor, the EC50 is 3000 nM and the Emax was 80%. For the same compound, in [3], the EC50 amounted to 200 nM.

Take `CC1(C)CC(=O)C2=C(C1)OC1=C(C(=O)CC(C)(C)C1)C2c1ccc(OCc2ccccc2)cc1`: the Ratio EC50 in the series with CHO [1] came to 30. In addition, the outcome in series [2] was inactive. Moreover, on Mu-type opioid receptor, the EC50 was found to be 6000 nM and the Emax turned out to be 130%.

As for `Cc1ccccc1COc1ccc(C2C3=C(CC(C)(C)CC3=O)OC3=C2C(=O)CC(C)(C)C3)cc1`, the result in the series on CHO [4], in the series with CHO [6] and in the series on CHO [8] was inactive. The solubility result in series [5] and in series [7] was “Insoluble” throughout.

`C=CCN1C[C@H](C)N([C@H](c2ccc(C(=O)N(CC)CC)cc2)c2cccc(OC)c2)C[C@H]1C`: the log(activity) was 1.06 in series [9], 0.66 in [13], 0.56 in [14] and 0.86 in series [15]. Moreover, the pKA in [10] stood at 7.7; in series [11] it was 7.7; in series [12] it was 7.7; in series [16], 6.38.

In the case of `CN1CC[C@]2(c3cccc(O)c3)Cc3nc4ccccc4cc3C[C@H]2C1`, the log(activity) was 0.22 in series [9] and 0.67 in series [14]. Also, the pKA was found to be 8.4 in [10] and 7.6 in series [12]. Also, in [17], the Activity is 84%.

As for `CC1(C)CC(=O)C2=C(C1)OC1=C(C(=O)CC(C)(C)C1)C2c1ccc(OCc2ccccc2S(C)(=O)=O)cc1`, the Ratio EC50 in the series on CHO [1] was found to be 6. In [2], the result was inactive. Besides, on Mu-type opioid receptor, the EC50 turned out to be 5000 nM and the Emax is 42%. Also, in [3], the EC50 worked out at 900 nM.

As for `CC1(C)CC(=O)C2=C(C1)OC1=C(C(=O)CC(C)(C)C1)C2c1ccc(OCc2cccc(Cl)c2Cl)cc1`, the EC50 in series [3] turned out to be 100 nM.

Consider `CC1(C)CC(=O)C2=C(C1)OC1=C(C(=O)CC(C)(C)C1)C2c1ccc(OCc2ccccc2Br)cc1`, for which the solubility result in series [5] and in series [7] was “Insoluble” throughout. Further, in series [3], the EC50 came out at 50 nM.

For `CC1(C)CC(=O)C2=C(C1)OC1=C(C(=O)CC(C)(C)C1)C2c1ccc(OCc2ccc(F)cc2)cc1`, in series [3], the EC50 is 100 nM.

For the compound `Cc1cccc(COc2ccc(C3C4=C(CC(C)(C)CC4=O)OC4=C3C(=O)CC(C)(C)C4)cc2)c1`, in the series with CHO [1], the Ratio EC50 was determined as 15. Moreover, in series [2], the result was inactive. The EC50 is 3000 nM at Mu-type opioid receptor and 200 nM in [3]. Also, the Emax on Mu-type opioid receptor is 120%.

The values are drawn from ChEMBL document CHEMBL3425479, “Discovery, synthesis, and molecular pharmacology of selective positive allosteric modulators of the δ-opioid receptor” (J Med Chem, 2015).
